These results are taken from the array DNA melting data of Ke et al. (doi:10.1101/2024.01.08.574731).

Data set [1] can be described thus: melting temperature; fluorescence melt of hairpins on a sequencing array, two-state fit, raised by 9.35 °C to match UV melts. Particulars: sodium 0.088 M. The method, boiled down: (§1)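 Folding enthalpy and melting temperature were estimated with bootstrapped two-state fits and combined across four replicates by inverse-variance weighting, with fitted temperatures raised by 9.35 °C to match UV melts. The data were Cy3 fluorescence of library hairpins, with annealed Cy3 and quencher oligos, on a sequenced MiSeq flow cell in 50 mM Na-HEPES pH 8.0, 25 mM NaCl, imaged in 2.5 °C steps up to 60 °C and normalised to pre-quench Cy3 and control constructs.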

The nature of data set [2]: folding enthalpy; higher = less favourable; fluorescence melt of hairpins on a sequencing array, two-state fit. The following applies: sodium 0.088 M. The method, boiled down: as §1

For the sequence GCCCCGCGAAAGCTCGGC (((..((....))..))), the Tm in data set [1] came to 38.8 °C. Further, the folding enthalpy in data set [2] was -20.3 kcal/mol.
On the same counts, the results for GCCGACGGAAACGCCAGC ((.(.((....)).).)) are 33.8 °C and -13.3 kcal/mol.
In the same order, the values of GCTGAGCCGAAAGGCAGC (((..(((....)))))) are 51.7 °C and -15.2 kcal/mol.
In the same order, the values of GATGCGCGAAAGCGAATC (((.(((....))).))) are 57.2 °C and -22.3 kcal/mol.
Turning to GATCTGTATACAGATC ((((((....)))))), in data set [1], the Tm was 54.3 °C. In addition, the folding enthalpy in data set [2] was -40.8 kcal/mol.
On the same counts, the results for CGGTACGGAAACGTCCCG (((.(((....))).))) are 46.6 °C and -25 kcal/mol.
Regarding GTAACAGGAAACTGCTAC (((.(((....))).))), the Tm in data set [1] was determined as 32 °C. The folding enthalpy in data set [2] is -29.1 kcal/mol.
On the same counts, the results for GGGACGGGAAACCGTCTC (.(((((....))))).) are 56.5 °C and -20.2 kcal/mol.
In the same order, the values of GTATAGGGAAACCTATAC (((((((....))))))) are 50.1 °C and -41 kcal/mol.
Consider GACACTCCGAAAGGAGTC (((..(((....)))))), for which the Tm in data set [1] worked out at 32 °C. Besides, the folding enthalpy in data set [2] is -7.77 kcal/mol.
On the same counts, the results for GGTAGCGAAAGCTATACC ((((((....)))..))) are 44 °C and -15.5 kcal/mol.
On the same counts, the results for GTCGAAGGAAACCTCGAC (((((.(....).))))) are 48 °C and -31.8 kcal/mol.
In the case of GTCGATGGAAACACCGAC ((((.((....)).)))), in data set [1], the Tm worked out at 47.2 °C. Besides, the folding enthalpy in data set [2] is -38 kcal/mol.
In the same order, the values of GCGCGGCGAAAGCTCCGC (((..((....))..))) are 58.3 °C and -20.3 kcal/mol.
In the same order, the values of GTAGACGGAAACGTCCAC ((.((((....)))).)) are 37.9 °C and -13.4 kcal/mol.
On the same counts, the results for GTTAGCGAAAGCTGGAAC ((((((....)))..))) are 27 °C and -8.68 kcal/mol.
In the case of GGTTTTGAAAAAAACC ((((((....)))))), the Tm in data set [1] was 51.5 °C. Also, the folding enthalpy in data set [2] was -26.5 kcal/mol.
In the same order, the values of GGACAGGGAAACTTGTCC (((((.(....).))))) are 49 °C and -37.1 kcal/mol.
In the case of GATCATGTGATGATC ((((((...)))))), the Tm in data set [1] was 47.2 °C. Also, the folding enthalpy in data set [2] is -31.4 kcal/mol.
In the same order, the values of CGTCAGAAATGACG (((((....))))) are 51.6 °C and -24.5 kcal/mol.
On the same counts, the results for GTGATGGGAAACTGTCAC ((((..(....)..)))) are 39.1 °C and -32.5 kcal/mol.
For CACTGGAAACAGTG (((((....))))), in data set [1], the Tm is 50.7 °C. Besides, the folding enthalpy in data set [2] was -26.7 kcal/mol.
In the same order, the values of GCGTCTCACGC ((((...)))) are 56.4 °C and -23.4 kcal/mol.
In the same order, the values of CGAATCGGAAACGACTCG (((.(((....))).))) are 42.1 °C and -36.2 kcal/mol.
In the case of AGAGGGAAACCTCT (((((....))))), the Tm in data set [1] is 43.4 °C. Moreover, in data set [2], the folding enthalpy is -16.6 kcal/mol.
On the same counts, the results for GTACACGAAAGTGAATAC ((((((....)))..))) are 28.6 °C and -10.6 kcal/mol.
On the same counts, the results for GATCCATTCGTGGATC ((((((....)))))) are 55.3 °C and -41.1 kcal/mol.
Turning to GCTATGCGAAAGCGTAGC ((((.((....)).)))), the Tm in data set [1] was 65.7 °C. For the same sequence, the folding enthalpy in data set [2] is -34.5 kcal/mol.
In the case of GCCGACTCGAAAGAGGGC (((..(((....)))))), the Tm in data set [1] amounted to 47.1 °C. The folding enthalpy in data set [2] is -23.1 kcal/mol.
As for GCTTGGCGAAAGCTACGC ((.(.((....)).).)), the Tm in data set [1] came to 43.3 °C. The folding enthalpy in data set [2] is -14.8 kcal/mol.
On the same counts, the results for GGATGGGCGAAAGCCTCC (((..(((....)))))) are 36.9 °C and -11.3 kcal/mol.
GGCCATGGAAACACGGCC ((((.((....)).)))): the Tm in data set [1] came to 51.7 °C. For the same sequence, the folding enthalpy in data set [2] was -45.4 kcal/mol.
In the same order, the values of GCGGGTGCCGC ((((...)))) are 55.9 °C and -23.3 kcal/mol.
On the same counts, the results for GCTGCCGAAAGGCAAGC ((((((....))).))) are 66.7 °C and -19.2 kcal/mol.
In the same order, the values of GATCGTTATCACGATC ((((((....)))))) are 52.7 °C and -42 kcal/mol.
On to GAAACGGGAAACCGTTTC (((((((....))))))), for which, in data set [1], the Tm stood at 60.3 °C. Besides, the folding enthalpy in data set [2] was -50.9 kcal/mol.
For GTGTCCGAAAGGATCAC ((((((....))).))), the Tm in data set [1] is 51 °C. For the same sequence, the folding enthalpy in data set [2] was -25.2 kcal/mol.
As to GAGTAGGAAACTACTC ((((((....)))))), the Tm in data set [1] is 51.1 °C. Also, the folding enthalpy in data set [2] was -30.1 kcal/mol.
GTTCCGCGAAAGCGCAAC (((.(((....))).))): the Tm in data set [1] turned out to be 38.4 °C. The folding enthalpy in data set [2] is -13.3 kcal/mol.
GATCCGGTCCGGATC ((((((...)))))): the Tm in data set [1] stood at 59.8 °C. The folding enthalpy in data set [2] is -40.6 kcal/mol.
GGATACGAAAGTAATTCC ((((((....)))..))): in data set [1], the Tm stood at 27.7 °C. Also, the folding enthalpy in data set [2] is -12 kcal/mol.
In the same order, the values of ACCGAGAAATCGGT (((((....))))) are 49.5 °C and -18.3 kcal/mol.
In the same order, the values of TCAACGAAAGTTGA (((((....))))) are 52 °C and -17.5 kcal/mol.
On to GTTGTACCGAAAGGTAAC (((..(((....)))))), for which, in data set [1], the Tm amounted to 47.4 °C. The folding enthalpy in data set [2] was -23.7 kcal/mol.
GATCGCCCGAGCGATC ((((((....)))))): in data set [1], the Tm amounted to 67.5 °C. The folding enthalpy in data set [2] is -37.4 kcal/mol.
In the case of GATCTAGGCTAGATC ((((((...)))))), in data set [1], the Tm is 45.5 °C. Further, the folding enthalpy in data set [2] was -55.2 kcal/mol.
In the same order, the values of GTTCGTCGAAAGACAAC (((.(((....)))))) are 42.5 °C and -17.2 kcal/mol.
On the same counts, the results for CTACAGAAATGTAG (((((....))))) are 36.5 °C and -13.3 kcal/mol.
Regarding GTGCCCGGAAACGGGTAC ((.((((....)))).)), the Tm in data set [1] stood at 62.9 °C. Further, in data set [2], the folding enthalpy is -30 kcal/mol.
As for GTCTGCACGAAAGTGGAC (((..(((....)))))), the Tm in data set [1] amounted to 34.7 °C. Besides, the folding enthalpy in data set [2] is -15 kcal/mol.
For GCGTCGCGAAAGCAAAGC ((.(.((....)).).)), the Tm in data set [1] was found to be 62.6 °C. In addition, the folding enthalpy in data set [2] is -21.3 kcal/mol.
In the same order, the values of GATCCGAGTACGGATC ((((((....)))))) are 58.6 °C and -40.8 kcal/mol.
As to GCCAAGCGAAAGCCTAGC ((.(.((....)).).)), the Tm in data set [1] worked out at 31.2 °C. Moreover, the folding enthalpy in data set [2] was -9.82 kcal/mol.
In the same order, the values of GATCCACGAAAGTGCATC (((.(((....))).))) are 32.8 °C and -16.1 kcal/mol.
For GGGTGTGGAAACACGCTC (.(.(((....))).).), the Tm in data set [1] came to 56.7 °C. Also, in data set [2], the folding enthalpy was -17.8 kcal/mol.
Consider GATCGCTTCTGCGATC ((((((....)))))), for which the Tm in data set [1] stood at 68.3 °C. In data set [2], the folding enthalpy was -42.3 kcal/mol.
